The test system of data set [1] is Candida albicans. The data set can be described thus: Antifungal activity against Candida albicans ATCC 64124 incubated for 48 hrs by modified CLSI M27-A3 protocol based method. The format is functional. As to conditions: ATCC 64124, 48 h.
Data set [2] is described as follows: Hemolytic activity in mouse erythrocytes assessed as hemolysis level at 31.3 ug/ml incubated for 1 hr at 37 degC. The following applies: read-out: Activity. The format is ADME, cell-based, Erythrocyte. The procedure, abridged:
(§1)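 Mouse erythrocytes incubated 1 h at 37 °C with test agents over 1.95 to 125 µg/mL. Percent lysis is read for each concentration.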

Data set [3] has as its system Candida albicans. The data set can be described thus: Effect on sterol composition in Candida albicans ATCC 64124 assessed as eburicol level at 1.95 ug/mL incubated for 10 mins by LC-MS analysis (reference value: 6.28%).
The nature of data set [4]: Toxicity in human A549 cells assessed as reduction in cell viability incubated for 24 hrs by resazurin dye based assay. The procedure, abridged:
(§2)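 Toxicity tested in the nucleated lines A549 and BEAS-2B to give EC50 values. Selectivity index is EC50 against the mammalian line divided by the MIC against a given fungal strain.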
In general terms: Alamar Blue is a resazurin reagent that responds to reducing activity.

In data set [5] the test system is Candida albicans. The data set can be described thus: Effect on sterol composition in Candida albicans ATCC 64124 assessed as lanosterol level at 1.95 ug/mL incubated for 10 mins by LC-MS analysis (reference value: 29.38%).
In the next data set the test system is Pichia kudriavzevii. Kind of data set: Antifungal activity against Candida krusei ATCC 6258 incubated for 48 hrs by modified CLSI M27-A3 protocol based method. It is filed as functional. As to conditions: ATCC 6258, 48 h. The procedure, abridged:
(§3)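 For C. albicans ATCC 10231, C. krusei ATCC 6258 and C. parapsilosis ATCC 22019, MIC-0 was read, meaning complete growth inhibition. For azole controls, MIC-2 (50% growth inhibition) was reported instead. Caspofungin and voriconazole were tested here; other controls came from earlier work.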

The subject of the next data set is Candida parapsilosis. The data set can be described thus: Antifungal activity against Candida parapsilosis ATCC 22019 incubated for 48 hrs by modified CLSI M27-A3 protocol based method. It is filed as functional. As to conditions: Lodderomyces parapsilosis, ATCC 22019, 48 h. The procedure, abridged: as §3
Data set [6] in a line: Toxicity in human BEAS2B cells assessed as reduction in cell viability incubated for 24 hrs by resazurin dye based assay. As to conditions: BEAS-2B cells. The procedure, abridged:
as §2

The next data set concerns Nakaseomyces glabratus. The data set can be described thus: Antifungal activity against Candida glabrata ATCC 2001 incubated for 48 hrs by modified CLSI M27-A3 protocol based method. It is filed as functional. The following applies: ATCC 2001, 48 h.
Data set [7] relates to Candida albicans. The data set can be described thus: Effect on sterol composition in Candida albicans ATCC 10231 assessed as ergosterol level at 0.125 ug/mL incubated for 10 mins by GC-MS analysis (reference value: 91.15%).
Data set [8] is described as follows: Hemolytic activity in mouse erythrocytes assessed as hemolysis level at 7.8 ug/ml incubated for 1 hr at 37 degC. It is filed as ADME, cell-based, Erythrocyte. As to conditions: read-out: Activity. The procedure, abridged:
as §1

Data set [9] has as its system Candida albicans. The data set can be described thus: Effect on sterol composition in Candida albicans ATCC 10231 assessed as unknown sterol level at 0.125 ug/mL incubated for 10 mins by GC-MS analysis (reference value: 1.88 to 2.78%).
The nature of data set [10]: Hemolytic activity in mouse erythrocytes assessed as hemolysis level at 1.95 ug/ml incubated for 1 hr at 37 degC. The format is ADME, cell-based, Erythrocyte. The following applies: read-out: Activity. The procedure, abridged:
as §1

In data set [11] the test system is Candida albicans. Kind of data set: Antifungal activity against ITC and FLC-susceptible Candida albicans ATCC MYA-2876 incubated for 48 hrs by modified CLSI M27-A3 protocol based method. The format is functional. As to conditions: ATCC MYA-2876, 48 h. The procedure, abridged: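 Because these Candida strains show trailing growth, MIC-2 was read, meaning 50% growth inhibition. Caspofungin and voriconazole were tested here; other controls came from earlier work.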

A short description of data set [12]: Hemolytic activity in mouse erythrocytes assessed as hemolysis level at 3.9 ug/ml incubated for 1 hr at 37 degC. The format is ADME, cell-based, Erythrocyte. As to conditions: read-out: Activity. The procedure, abridged: as §1
Data set [13] deals with Candida albicans. The data set can be described thus: Effect on sterol composition in Candida albicans ATCC 64124 assessed as unknown sterol level at 1.95 ug/mL incubated for 10 mins by LC-MS analysis (reference value: 2.67 to 6.98%).
Data set [14] has as its system Candida albicans. Kind of data set: Effect on sterol composition in Candida albicans ATCC 64124 assessed as ergosterol level at 1.95 ug/mL incubated for 10 mins by LC-MS analysis (reference value: 54.72%).
A further data set can be described thus: in vitro. The following applies: mouse, mouse erythrocytes.
The subject of data set [15] is Candida albicans. The data set can be described thus: Effect on sterol composition in Candida albicans ATCC 10231 assessed as lanosterol level at 0.125 ug/mL incubated for 10 mins by GC-MS analysis (reference value: 4.17%).
Data set [16] deals with Candida albicans. The data set can be described thus: Antifungal activity against ITC and FLC-susceptible Candida albicans ATCC MYA-2310 incubated for 48 hrs by modified CLSI M27-A3 protocol based method. The format is functional. As to conditions: ATCC MYA-2310, 48 h.
Data set [17] has as its system Candida albicans. The data set can be described thus: Antifungal activity against ITC and FLC-resistant Candida albicans ATCC MYA-90819 incubated for 48 hrs by modified CLSI M27-A3 protocol based method. It is filed as functional. The following applies: ATCC MYA-90819, 48 h.
A short description of data set [18]: Hemolytic activity in mouse erythrocytes assessed as hemolysis level at 15.6 ug/ml incubated for 1 hr at 37 degC. It is filed as ADME, cell-based, Erythrocyte. As to conditions: read-out: Activity. The procedure, abridged:
as §1

A short description of data set [19]: Hemolytic activity in mouse erythrocytes assessed as hemolysis level at 125 ug/ml incubated for 1 hr at 37 degC. As to conditions: read-out: Activity. The format is ADME, cell-based, Erythrocyte. The procedure, abridged:
as §1

In brackets after ≈: the same amount, converted by molar mass.

With `OC(Cn1cncn1)(Cn1cncn1)c1ccc(F)cc1F` [FLUCONAZOLE], the MIC50 with Candida albicans [1] is above 408 µM; in the data set on Pichia kudriavzevii, above 102 µM; in the data set with Candida parapsilosis, 6.4 µM (≈ 1.96 µg/mL); with Nakaseomyces glabratus, above 102 µM; in the data set on Candida albicans [11], 50.9 µM (≈ 15.6 µg/mL); against Candida albicans [16], above 408 µM. The compound also showed an MIC50 in the data set with Candida albicans [17] above 408 µM. Moreover, the hemolysis at 1 h, 31.3 ug/ml in data set [2] came out at 7.5%. Besides, the Activity was 11.61% in the data set on Candida albicans [3]; 30.59% in the data set with Candida albicans [5]; 93.79% in the data set with Candida albicans [7]; 1.12 - 1.25% with Candida albicans [9]; 0.02 - 9.75% in the data set with Candida albicans [13]; 48.03% in the data set on Candida albicans [14]. The Activity in the data set on Candida albicans [15] is 3.81%. Besides, the EC50 at 24 h in data set [4] and in data set [6] was above 62.5 µg/mL each time. Moreover, the hemolysis at 1 h, 7.8 ug/ml in data set [8] came out at 0%. The hemolysis at 1 h, 1.95 ug/ml in data set [10] is 0%. Further, the hemolysis at 1 h, 3.9 ug/ml in data set [12] came out at 0%. Further, in “in vitro”, the hemolysis at 1 h, 62.5 ug/ml amounted to 2.7%. In [18], the hemolysis at 1 h, 15.6 ug/ml stood at 0%. Also, the hemolysis at 1 h, 125 ug/ml in [19] amounted to 13.4%.

Usually MIC50 stands for an inhibitory concentration at the 50% level, which refers to growth in some studies and to a panel of isolates in others. Higher therefore signals weaker potency. One may read the EC50 as the concentration that produces a half-maximal response.

The record behind these values is ChEMBL document CHEMBL4265871, “Novel alkylated azoles as potent antifungals” (Eur J Med Chem, 2017).
